Experimental data published in the M2OR odorant receptor database.
Where a chain is given by its changes, count along the chain named.

Assays:
Details in all cases: stereoisomer not certain
OR6K3 = test system: T1, OR6K3
T1 sequence (whole entry): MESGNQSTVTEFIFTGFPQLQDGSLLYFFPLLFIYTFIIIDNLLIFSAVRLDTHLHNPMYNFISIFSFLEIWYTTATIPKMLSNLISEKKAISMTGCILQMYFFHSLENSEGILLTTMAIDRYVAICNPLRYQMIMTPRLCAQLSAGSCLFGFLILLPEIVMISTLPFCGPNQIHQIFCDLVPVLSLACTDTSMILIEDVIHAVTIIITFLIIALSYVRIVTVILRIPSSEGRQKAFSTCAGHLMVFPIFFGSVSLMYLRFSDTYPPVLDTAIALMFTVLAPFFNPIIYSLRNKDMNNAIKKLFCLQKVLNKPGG
In short: (§1)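 Assay methods differ from source to source, frequently being transient luciferase assays in mammalian cell lines. For each receptor–molecule pair, the label responsive (active) applies when the original authors judged the measured signal statistically different from baseline, and non-responsive (inactive) applies otherwise.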

OR6K6 (Homo sapiens) = target: T2, OR6K6 (Homo sapiens) (UniProt Q8NGW6)
T2 sequence (whole entry): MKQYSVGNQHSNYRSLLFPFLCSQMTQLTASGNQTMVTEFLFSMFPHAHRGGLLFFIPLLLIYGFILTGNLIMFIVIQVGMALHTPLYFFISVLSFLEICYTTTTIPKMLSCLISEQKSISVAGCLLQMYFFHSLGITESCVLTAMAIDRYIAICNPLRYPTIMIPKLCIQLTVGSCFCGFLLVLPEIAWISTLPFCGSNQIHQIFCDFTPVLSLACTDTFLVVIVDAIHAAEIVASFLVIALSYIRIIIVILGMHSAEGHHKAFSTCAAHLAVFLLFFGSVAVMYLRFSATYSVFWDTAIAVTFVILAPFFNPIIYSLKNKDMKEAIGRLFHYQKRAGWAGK
In short: as §1

OR6M1 (Homo sapiens) = target: T3, OR6M1 (Homo sapiens) (UniProt Q8NGM8)
T3 sequence (whole entry): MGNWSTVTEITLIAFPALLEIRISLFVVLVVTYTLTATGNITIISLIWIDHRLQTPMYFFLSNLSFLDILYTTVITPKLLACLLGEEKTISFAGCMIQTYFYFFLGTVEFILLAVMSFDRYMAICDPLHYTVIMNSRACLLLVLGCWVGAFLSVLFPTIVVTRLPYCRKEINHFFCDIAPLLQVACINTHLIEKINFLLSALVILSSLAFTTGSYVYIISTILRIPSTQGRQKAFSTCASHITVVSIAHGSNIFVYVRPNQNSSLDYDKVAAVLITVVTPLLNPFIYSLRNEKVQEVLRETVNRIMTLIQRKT
In short: as §1

OR6M1 R224C = test system: T4, OR6M1 R224C
T4 sequence (whole entry): T3 sequence (whole entry) with R224C
In short: as §1

OR6M1 T276K = test system: T5, OR6M1 T276K
T5 sequence (whole entry): T3 sequence (whole entry) with T276K
In short: as §1

OR6N1 (Homo sapiens) = target: T6, OR6N1 (Homo sapiens) (UniProt Q8NGY5)
T6 sequence (whole entry): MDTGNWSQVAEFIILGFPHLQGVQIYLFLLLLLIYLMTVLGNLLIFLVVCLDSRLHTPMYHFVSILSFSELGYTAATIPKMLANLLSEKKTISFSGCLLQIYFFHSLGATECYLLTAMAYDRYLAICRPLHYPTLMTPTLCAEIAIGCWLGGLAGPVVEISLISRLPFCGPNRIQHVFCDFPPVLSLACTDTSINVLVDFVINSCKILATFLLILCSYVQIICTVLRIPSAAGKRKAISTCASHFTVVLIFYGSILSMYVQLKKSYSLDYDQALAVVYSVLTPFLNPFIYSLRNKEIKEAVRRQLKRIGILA
In short: as §1

OR6N2 (Homo sapiens) = target: T7, OR6N2 (Homo sapiens) (UniProt Q8NGY6)
T7 sequence (whole entry): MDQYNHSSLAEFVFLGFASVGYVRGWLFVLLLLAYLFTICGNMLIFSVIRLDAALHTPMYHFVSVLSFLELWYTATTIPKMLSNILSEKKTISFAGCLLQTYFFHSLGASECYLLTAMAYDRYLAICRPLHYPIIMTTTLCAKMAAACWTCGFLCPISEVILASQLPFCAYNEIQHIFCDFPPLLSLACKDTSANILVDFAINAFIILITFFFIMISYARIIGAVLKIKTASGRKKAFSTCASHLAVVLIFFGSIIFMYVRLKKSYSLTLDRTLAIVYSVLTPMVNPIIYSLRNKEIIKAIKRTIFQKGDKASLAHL
In short: as §1

OR6P1 (Homo sapiens) = target: T8, OR6P1 (Homo sapiens) (UniProt Q8NGX9)
T8 sequence (whole entry): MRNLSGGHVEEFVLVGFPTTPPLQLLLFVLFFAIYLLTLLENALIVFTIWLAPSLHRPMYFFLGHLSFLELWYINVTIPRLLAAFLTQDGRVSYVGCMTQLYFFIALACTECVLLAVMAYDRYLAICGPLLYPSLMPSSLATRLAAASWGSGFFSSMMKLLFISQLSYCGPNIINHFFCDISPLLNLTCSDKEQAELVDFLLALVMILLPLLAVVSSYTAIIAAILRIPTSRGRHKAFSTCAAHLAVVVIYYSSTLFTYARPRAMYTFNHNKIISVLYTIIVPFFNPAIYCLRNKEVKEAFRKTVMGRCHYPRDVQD
In short: as §1

OR6Q1 (Homo sapiens) = target: T9, OR6Q1 (Homo sapiens) (UniProt Q8NGQ2)
T9 sequence (whole entry): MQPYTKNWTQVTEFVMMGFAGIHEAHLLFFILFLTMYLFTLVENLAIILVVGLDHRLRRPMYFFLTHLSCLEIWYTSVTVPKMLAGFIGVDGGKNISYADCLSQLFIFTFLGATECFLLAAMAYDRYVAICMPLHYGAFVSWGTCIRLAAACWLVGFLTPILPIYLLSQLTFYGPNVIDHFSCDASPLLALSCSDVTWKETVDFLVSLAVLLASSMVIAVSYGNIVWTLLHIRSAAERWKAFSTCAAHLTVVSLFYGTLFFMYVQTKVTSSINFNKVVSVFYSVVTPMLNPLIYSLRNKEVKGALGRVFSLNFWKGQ
In short: as §1

OR6K3 (Homo sapiens) = target: T10, OR6K3 (Homo sapiens) (UniProt Q8NGY3)
T10 sequence (whole entry): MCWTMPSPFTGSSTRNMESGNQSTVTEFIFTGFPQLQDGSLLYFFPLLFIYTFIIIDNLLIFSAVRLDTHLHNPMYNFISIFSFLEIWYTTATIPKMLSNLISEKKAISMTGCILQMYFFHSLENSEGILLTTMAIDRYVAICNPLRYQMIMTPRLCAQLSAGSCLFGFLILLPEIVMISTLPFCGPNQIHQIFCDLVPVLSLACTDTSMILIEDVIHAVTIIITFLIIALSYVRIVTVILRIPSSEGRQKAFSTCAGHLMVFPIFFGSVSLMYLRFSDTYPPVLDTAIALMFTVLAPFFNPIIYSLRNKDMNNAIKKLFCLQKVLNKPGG
In short: as §1

Measured: odorant receptor agonist call

CCC1OC(C)=C(O)C1=O (stereo not given)
not listed: OR6K3 (Homo sapiens)
inactive: all other assays above

CCCCCCC=CCCC=O
not listed: OR6K3 | OR6M1 R224C
inactive: all other assays above

CCCCC(S)C(C)CO (stereo not given)
not listed: OR6K3 | OR6M1 R224C | OR6M1 T276K
inactive: all other assays above

CCCC(S)CCOC(C)=O (stereo not given)
not listed: OR6K3 (Homo sapiens)
inactive: all other assays above

CC(=O)c1c(C)c([N+](=O)[O-])c(C(C)(C)C)c([N+](=O)[O-])c1C
not listed: OR6K3 | OR6M1 R224C | OR6M1 T276K
inactive: all other assays above

CCC(S)C(C)CO (stereo not given)
not listed: OR6K3 | OR6M1 R224C | OR6M1 T276K
inactive: all other assays above

CC1=NC(C)C(C)S1 (stereo not given)
not listed: OR6K3 (Homo sapiens)
inactive: all other assays above

CC(CO)CS (stereo not given)
not listed: OR6K3 | OR6M1 R224C | OR6M1 T276K
inactive: all other assays above

CC1CCCCCCCCCCCCC(=O)C1 (stereo not given)
not listed: OR6K3 | OR6M1 R224C | OR6M1 T276K
inactive: all other assays above

CC1=C(O)C(=O)C(C)O1 (stereo not given)
not listed: OR6K3 (Homo sapiens)
inactive: all other assays above

CC1=C(O)C(=O)OC1C (stereo not given)
not listed: OR6K3 (Homo sapiens)
inactive: all other assays above

CCCCCC(=O)C(C)C(C)=O (stereo not given)
not listed: OR6K3 | OR6M1 R224C | OR6M1 T276K
inactive: all other assays above

CCCCCC(S)C(C)CO (stereo not given)
not listed: OR6K3 | OR6M1 R224C | OR6M1 T276K
inactive: all other assays above

Cc1cnc(C)c(C)n1
not listed: OR6K3 (Homo sapiens)
inactive: all other assays above

CCC1OC(=O)C(O)=C1C (stereo not given)
not listed: OR6K3 (Homo sapiens)
inactive: all other assays above
